Data reported in ChEMBL document CHEMBL2010803, “Novel NSAID 1-acyl-4-cycloalkyl/arylsemicarbazides and 1-acyl-5-benzyloxy/hydroxy carbamoylcarbazides as potential anticancer agents and antioxidants” (Eur J Med Chem, 2012).
Activity calls are given as the source filed them. The calls are words filed in the database; no cut-off is given here.

Columns and labels:
NCI-H460 = assay: Cytostatic activity against human NCI-H460 cells after 72 hrs by MTT assay; assay type: functional, cell-based; details: NCI-H460, 72 h
Summary of the method: (§1)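 Monolayers in DMEM with 10% FBS, 2 mM L-glutamine and penicillin/streptomycin, 37 °C, 5% CO2. Seeded at 1–3 × 10^4 cells/ml, then compound added in tenfold dilutions (10⁻⁸–10⁻⁴ M) for 72 h. MTT read at 570 nm; percent growth taken against time-zero and untreated controls. IC50 by linear regression; quadruplicate, at least two experiments.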

Human alphaherpesvirus 2 = assay: Antiviral activity against HSV2 G infected in human lung fibroblast assessed as inhibition of virus-induced cytopathic effect at 0.32 to 100 uM; assay type: functional, organism-based; details: strain G
Summary of the method: (§2)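 Confluent cell cultures were infected with 100 CCID50 of virus in the presence of test compound at 100, 40, 8, 1.6 and 0.32 μM. Cytopathic effect was scored once it was complete in untreated infected controls.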

Influenza B virus = assay: Antiviral activity against Influenza B virus infected in MDCK cells assessed as inhibition of virus-induced cytopathic effect at 0.32 to 100 uM; assay type: functional, organism-based
Summary of the method: (§3)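 Confluent MDCK monolayers were infected in the presence of the compound at 100, 40, 8, 1.6 and 0.32 μM. Viral cytopathicity was scored once it was complete in untreated infected control cultures.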

Influenza A virus [1] = assay: Antiviral activity against Influenza A virus H3N2 infected in MDCK cells assessed as inhibition of virus-induced cytopathic effect at 0.32 to 100 uM; assay type: functional, organism-based; summary of the method: as §3
Punta Toro virus = assay: Antiviral activity against Punta Toro virus infected in african green monkey Vero cells assessed as inhibition of virus-induced cytopathic effect at 0.32 to 100 uM; assay type: functional, organism-based; summary of the method: as §2
[2] = test system: Vesicular stomatitis virus; assay: Antiviral activity against VSV infected in human lung fibroblast assessed as inhibition of virus-induced cytopathic effect at 0.32 to 100 uM; assay type: functional, organism-based
Glycine max = assay: Inhibition of soybean LOX assessed as conversion of sodium linoleate to 13- hydroperoxylinoleic acid at 100 uM
Human respirovirus 3 = assay: Antiviral activity against Parainfluenza virus 3 infected in african green monkey Vero cells assessed as inhibition of virus-induced cytopathic effect at 0.32 to 100 uM; assay type: functional, organism-based; summary of the method: as §2
HeLa = assay: Cytostatic activity against human HeLa cells after 3 days by coulter counter analysis; assay type: functional, cell-based; details: 72 h
Summary of the method: (§4)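 300,000–500,000 cells/ml mixed 1:1 with compound dilutions and incubated at 37 °C for 2 days (L1210) or 3 days (CEM, HeLa). Cell number counted with a Coulter counter; HeLa trypsinized before counting.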

Felid alphaherpesvirus 1 = assay: Antiviral activity against Feline herpesvirus infected in feline CRFK cells assessed as inhibition of virus-induced cytopathic effect at 0.32 to 100 uM; assay type: functional, organism-based; summary of the method: as §2
CCRF-CEM = assay: Cytostatic activity against human CEM cells after 3 days by coulter counter analysis; assay type: functional, cell-based; details: 72 h; summary of the method: as §4
[3] = test system: Vesicular stomatitis virus; assay: Antiviral activity against Vesicular stomatitis virus infected in human cervix carcinoma cells assessed as inhibition of virus-induced cytopathic effect at 0.32 to 100 uM; assay type: functional, organism-based
Summary of the method: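 Confluent human cervix carcinoma (HeLa) cultures received 100 CCID50 of VSV together with the compound at 100, 40, 8, 1.6 or 0.32 μM. Cytopathicity was read at the point of full CPE in infected, untreated control wells.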

[4] = test system: Human immunodeficiency virus 1; assay: Antiviral activity against HIV1 3B infected in human CEM cells assessed as inhibition of virus-induced CEM giant cell formation at 0.32 to 100 uM after 4 days; assay type: functional, organism-based; details: CCRF-CEM
Summary of the method: (§5)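 CEM cells (~3 × 10^5 cells/cm³) exposed to 100 CCID50/ml of virus and seeded into wells holding compound dilutions. Incubated 4 days at 37 °C, then giant cell formation examined microscopically.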

Influenza A virus [5] = assay: Antiviral activity against Influenza A virus H1N1 infected in MDCK cells assessed as inhibition of virus-induced cytopathic effect at 0.32 to 100 uM; assay type: functional, organism-based; summary of the method: as §3
MCF7 = assay: Cytostatic activity against human MCF7 cells after 72 hrs by MTT assay; assay type: functional, cell-based; details: MCF7, 72 h; summary of the method: as §1
Vaccinia virus = assay: Antiviral activity against Vaccinia virus infected in human lung fibroblast assessed as inhibition of virus-induced cytopathic effect at 0.32 to 100 uM; assay type: functional, organism-based; details: Orthopoxvirus vaccinia
Sindbis virus = assay: Antiviral activity against Sindbis virus infected in african green monkey Vero cells assessed as inhibition of virus-induced cytopathic effect at 0.32 to 100 uM; assay type: functional, organism-based; summary of the method: as §2
HCT-116 = assay: Cytostatic activity against human HCT116 cells after 72 hrs by MTT assay; assay type: functional, cell-based; details: HCT-116, 72 h; summary of the method: as §1
[6] = test system: Radical scavenging activity; assay: Antioxidant activity assessed as DPPH free radical scavenging activity at 100 uM after 20 mins by spectrophotometric analysis; assay type: functional
Summary of the method: (§6)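 0.05 mM DPPH in absolute ethanol mixed with an equal volume of compound in DMSO (final 100 μM). Shaken and left 20 or 60 min, then absorbance read at 517 nm and percent activity calculated. Three replicates, averaged.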

[7] = test system: Mammalian orthoreovirus 1; assay: Antiviral activity against Reovirus-1 infected in african green monkey Vero cells assessed as inhibition of virus-induced cytopathic effect at 0.32 to 100 uM; assay type: functional, organism-based; summary of the method: as §2
Coxsackievirus B4 [8] = assay: Antiviral activity against Coxsackievirus B4 infected in human cervix carcinoma cells assessed as inhibition of virus-induced cytopathic effect at 0.32 to 100 uM; assay type: functional, organism-based; summary of the method: as §2
L1210 = assay: Cytostatic activity against mouse L1210 cells after 2 days by coulter counter analysis; assay type: functional, cell-based; details: L1210, 48 h; summary of the method: as §4
[9] = Antioxidant activity assessed as inhibition of AAPH-induced linoleic acid lipid peroxidation by measuring conjugated diene hydroperoxide level; assay type: functional; design: concentration or dose not given beside the values; details: dose or concentration not given here
Summary of the method: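 Linoleic acid sodium salt (10 μL of 16 mM) in 0.05 M phosphate buffer pH 7.4 at 37 °C. Oxidation started under air with 50 μL of 40 mM AAPH. Conjugated diene hydroperoxide formation followed as absorbance rise at 234 nm; control contains the same DMSO level. At least triplicate.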

Human alphaherpesvirus 1 = assay: Antiviral activity against HSV1 KOS infected in human lung fibroblast assessed as inhibition of virus-induced cytopathic effect at 0.32 to 100 uM; assay type: functional, organism-based; summary of the method: as §2
[10] = test system: Respiratory syncytial virus; assay: Antiviral activity against RSV infected in human cervix carcinoma cells assessed as inhibition of virus-induced cytopathic effect at 0.32 to 100 uM; assay type: functional, organism-based; summary of the method: as §2
[11] = test system: Human immunodeficiency virus 2; assay: Antiviral activity against HIV2 ROD infected in human CEM cells assessed as inhibition of virus-induced CEM giant cell formation at 0.32 to 100 uM after 4 days; assay type: functional, organism-based; details: ISOLATE ROD, CCRF-CEM; summary of the method: as §5
Feline coronavirus = assay: Antiviral activity against Feline coronavirus infected in feline CRFK cells assessed as inhibition of virus-induced cytopathic effect at 0.32 to 100 uM; assay type: functional, organism-based; summary of the method: as §2
Coxsackievirus B4 [12] = assay: Antiviral activity against Coxsackievirus B4 infected in african green monkey Vero cells assessed as inhibition of virus-induced cytopathic effect at 0.32 to 100 uM; assay type: functional, organism-based; summary of the method: as §2
[13] = test system: Radical scavenging activity; assay: Antioxidant activity assessed as DPPH free radical scavenging activity at 100 uM after 60 mins by spectrophotometric analysis; assay type: functional; summary of the method: as §6

CC(C(=O)NNC(=O)NNC(=O)NO)c1cccc(Oc2ccccc2)c1 (stereo unspecified)
IC50 (NCI-H460): > 100 µM
inhibition (Human alphaherpesvirus 2): inactive
inhibition (Influenza B virus): inactive
inhibition (Influenza A virus [1]): inactive
inhibition (Punta Toro virus): inactive
inhibition [2]: inactive
inhibition (Glycine max): inactive
inhibition (Human respirovirus 3): inactive
IC50 (HeLa): ≥ 250 µM
inhibition (Felid alphaherpesvirus 1): inactive
IC50 (CCRF-CEM): > 250 µM
inhibition [3]: inactive
inhibition [4]: inactive
inhibition (Influenza A virus [5]): inactive
IC50 (MCF7): > 100 µM
inhibition (Vaccinia virus): inactive
inhibition (Sindbis virus): inactive
IC50 (HCT-116): > 100 µM
Activity [6]: 23%
inhibition [7]: inactive
inhibition (Coxsackievirus B4 [8]): inactive
IC50 (L1210): > 250 µM
inhibition [9]: 13%
inhibition (Human alphaherpesvirus 1): inactive
inhibition [10]: inactive
inhibition [11]: inactive
inhibition (Feline coronavirus): inactive
inhibition (Coxsackievirus B4 [12]): inactive
Activity [13]: 48%

CC(C(=O)NNC(=O)NNC(=O)NOCc1ccccc1)c1cccc(Cc2ccccc2)c1 (stereo unspecified)
IC50 (NCI-H460): > 100 µM
inhibition (Human alphaherpesvirus 2): inactive
inhibition (Influenza B virus): inactive
inhibition (Influenza A virus [1]): inactive
inhibition (Punta Toro virus): inactive
inhibition [2]: inactive
inhibition (Glycine max): inactive
inhibition (Human respirovirus 3): inactive
IC50 (HeLa): 76 µM
inhibition (Felid alphaherpesvirus 1): inactive
IC50 (CCRF-CEM): 96 µM
inhibition [3]: inactive
inhibition [4]: inactive
inhibition (Influenza A virus [5]): inactive
IC50 (MCF7): 19 µM
inhibition (Vaccinia virus): inactive
inhibition (Sindbis virus): inactive
IC50 (HCT-116): 64 µM
Activity [6]: 10%
inhibition [7]: inactive
inhibition (Coxsackievirus B4 [8]): inactive
IC50 (L1210): 102 µM
inhibition [9]: 100%
inhibition (Human alphaherpesvirus 1): inactive
inhibition [10]: inactive
inhibition [11]: inactive
inhibition (Feline coronavirus): inactive
inhibition (Coxsackievirus B4 [12]): inactive
Activity [13]: 19%

CC(C)Cc1ccc(C(C)C(=O)NNC(=O)NC2CCCCC2)cc1 (stereo unspecified)
IC50 (NCI-H460): 35 µM
inhibition (Human alphaherpesvirus 2): inactive
inhibition (Influenza B virus): inactive
inhibition (Influenza A virus [1]): inactive
inhibition (Punta Toro virus): inactive
inhibition [2]: inactive
inhibition (Glycine max): inactive
inhibition (Human respirovirus 3): inactive
IC50 (HeLa): 69 µM
inhibition (Felid alphaherpesvirus 1): inactive
IC50 (CCRF-CEM): 53 µM
inhibition [3]: inactive
inhibition [4]: inactive
inhibition (Influenza A virus [5]): inactive
IC50 (MCF7): 19 µM
inhibition (Vaccinia virus): inactive
inhibition (Sindbis virus): inactive
IC50 (HCT-116): 28 µM
Activity [6]: inactive
inhibition [7]: inactive
inhibition (Coxsackievirus B4 [8]): inactive
IC50 (L1210): 30 µM
inhibition [9]: 33%
inhibition (Human alphaherpesvirus 1): inactive
inhibition [10]: inactive
inhibition [11]: inactive
inhibition (Feline coronavirus): inactive
inhibition (Coxsackievirus B4 [12]): inactive
Activity [13]: inactive

CC(C(=O)NNC(=O)NOCc1ccccc1)c1cccc(Oc2ccccc2)c1 (stereo unspecified)
IC50 (NCI-H460): > 100 µM
inhibition (Human alphaherpesvirus 2): inactive
inhibition (Influenza B virus): inactive
inhibition (Influenza A virus [1]): inactive
inhibition (Punta Toro virus): inactive
inhibition [2]: inactive
inhibition (Glycine max): 6%
inhibition (Human respirovirus 3): inactive
IC50 (HeLa): 76 µM
inhibition (Felid alphaherpesvirus 1): inactive
IC50 (CCRF-CEM): 91 µM
inhibition [3]: inactive
inhibition [4]: inactive
inhibition (Influenza A virus [5]): inactive
IC50 (MCF7): 81 µM
inhibition (Vaccinia virus): inactive
inhibition (Sindbis virus): inactive
IC50 (HCT-116): 76 µM
Activity [6]: inactive
inhibition [7]: inactive
inhibition (Coxsackievirus B4 [8]): inactive
IC50 (L1210): 84 µM
inhibition [9]: 8%
inhibition (Human alphaherpesvirus 1): inactive
inhibition [10]: inactive
inhibition [11]: inactive
inhibition (Feline coronavirus): inactive
inhibition (Coxsackievirus B4 [12]): inactive
Activity [13]: inactive
